Experimental data: ChEMBL document CHEMBL1156489, “Small molecule receptor agonists and antagonists of CCR3 provide insight into mechanisms of chemokine receptor activation” (J Biol Chem, 2007)
Where a chain is given by its changes, count along the chain named. Active and inactive are the calls of the source. The calls are words filed in the database; no cut-off is given here.

How the values were obtained:
[1] = target: T1, C-C chemokine receptor type 3 (Homo sapiens) (UniProt P51677); experiment: Agonist activity at human recombinant CCR3 expressed in eosinophils; type: functional
T1 sequence (whole entry): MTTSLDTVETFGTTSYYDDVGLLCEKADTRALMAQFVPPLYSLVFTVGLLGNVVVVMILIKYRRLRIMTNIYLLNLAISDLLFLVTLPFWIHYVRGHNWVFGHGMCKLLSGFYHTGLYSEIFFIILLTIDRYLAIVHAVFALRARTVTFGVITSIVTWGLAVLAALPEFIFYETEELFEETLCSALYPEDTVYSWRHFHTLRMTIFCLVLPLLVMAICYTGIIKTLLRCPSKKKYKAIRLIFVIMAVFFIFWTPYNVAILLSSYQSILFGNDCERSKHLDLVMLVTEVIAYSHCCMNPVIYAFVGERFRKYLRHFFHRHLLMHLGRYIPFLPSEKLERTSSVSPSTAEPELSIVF
Method in brief: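 Gated autofluorescence forward scatter (shape change) assay. Granulocytes from healthy-donor blood were isolated on plasma/Percoll gradients and pre-incubated at 5×10^6 cells/ml for 30 min at room temperature in GAFS buffer (PBS, 0.9 mM CaCl2, 0.5 mM MgCl2, 10 mM HEPES, 10 mM glucose, 0.1% BSA). Cells were exposed to varying compound concentrations for 4 min at 37°C, chilled, fixed and read by flow cytometry.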

[2] = target: T1, C-C chemokine receptor type 3 (Homo sapiens); experiment: Agonist activity at human recombinant CCR3 expressed in mouse L1.2 cells assessed as induction of chemotaxis; type: functional, cell-based
Method in brief: (§1)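 L1.2 cells transfected with CCR3 (stable line kept in 1 mg/ml G-418, or transient electroporation at 1 μg DNA/1 × 10^6 cells, then overnight 10 mM sodium butyrate). Duplicate agonist concentrations in RPMI/0.1% BSA were placed in the lower wells and 2 × 10^5 cells on the upper filter (5 μm pores). After 5 h at 37°C, 5% CO2, migrated cells were counted by hemocytometer and expressed as % migrating.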

[3] = target: T1, C-C chemokine receptor type 3 (Homo sapiens); experiment: Reduction of human recombinant CCR3 expression in mouse L1.2 cells relative to control; type: cell-based; parameters: scale not given: the % may be the effect or the level left
Method in brief: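 In duplicate, 1 × 10^6 CCR3-L1.2 cells in ice-cold medium were warmed to 37°C for 20 min, then given stimulus (100 nM CCL11 or 10 μM compound) for 20 min; ice-held tubes and a buffer tube served as controls. Surface CCR3 was measured by anti-CCR3 flow cytometry as mean fluorescence minus isotype, expressed as % of buffer-treated cells.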

[4] = system: T2, C-C chemokine receptor type 3 (Homo sapiens), P51677 [Y41A]; experiment: Agonist activity at human recombinant CCR3 Y41A mutant expressed in mouse L1.2 cells assessed as induction of chemotaxis; type: functional, cell-based; method in brief: as §1
T2 sequence (whole entry): T1 sequence (whole entry) with Y41A

[5] = system: T3, C-C chemokine receptor type 3 (Homo sapiens), P51677 [Y113A]; experiment: Agonist activity at human recombinant CCR3 Y113A mutant expressed in mouse L1.2 cells assessed as induction of chemotaxis; type: functional, cell-based; method in brief: as §1
T3 sequence (whole entry): T1 sequence (whole entry) with Y113A

[6] = system: T4, C-C chemokine receptor type 3 (Homo sapiens), P51677 [E287Q]; experiment: Agonist activity at human recombinant CCR3 E287Q mutant expressed in mouse L1.2 cells assessed as induction of chemotaxis; type: functional, cell-based; method in brief: as §1
T4 sequence (whole entry): T1 sequence (whole entry) with E287Q

[7] = target: T1, C-C chemokine receptor type 3 (Homo sapiens); experiment: Agonist activity at human recombinant CCR3 expressed in mouse L1.2 cells assessed as receptor internalization at 10 uM after 20 mins by flow cytometry

O=C(Cc1cccc2occc12)Nc1cc[n+](CCCc2ccccc2)c(Br)c1
Activity [1]: Dose-dependent effect | Activity [2]: Dose-dependent effect | Activity [3]: 59.4% | Activity [4]: inactive | Activity [5]: inactive | Activity [6]: inactive | Activity [7]: Active
